Calls of active or inactive are those of the source. The rule behind the calls is not given here.
How the values were obtained:
MX1 = test: Cytotoxicity against human MX1 cells after 72 hrs by SRB assay; format: functional, cell-based; details: MX1, 72 h
Outline: (§1)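 MX-1 breast and HCT-116 colon carcinoma cells exposed to compound for 72 h; growth measured by sulforhodamine B assay. IC50 from median-effect analysis of dose-effect data at six or seven concentrations.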

CCRF-CEM [1] = test: Cytotoxicity against human CCRF-CEM cells after 72 hrs by XTT assay; format: functional, cell-based
Outline: (§2)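 CCRF-CEM leukemia cells and their taxol- or vinblastine-resistant sublines given compound for 72 h. XTT read-out: after phenazine methosulfate–XTT, 6 h at 37 °C, absorbance at 450 and 630 nm. IC50 from median-effect analysis of dose-effect data at six or seven concentrations.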

CCRF-CEM [2] = test: Selectivity ratio of IC50 for taxol-resistant human CCRF-CEM cells to IC50 for human CCRF-CEM cells; format: functional
MCF7 = test: Cytotoxicity against human MCF7 cells after 72 hrs by alamar blue assay; format: functional, cell-based; details: MCF7, 72 h
Outline: (§3)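 H1299, PC3, CL1-0, CL1-5 and MCF-7 cells exposed to compound for 72 h. Alamar blue added, then 6 h at 37 °C; absorbance at 570 and 600 nm. IC50 from median-effect analysis of dose-effect data at six or seven concentrations.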

Nucleic Acid = test: Binding affinity to Escherichia coli plasmid EGFP-N1 DNA at 1 to 10 uM after 22 hrs by alkaline agarose gel shift assay; format: nucleic-acid assay
Outline: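 Purified pEGFP-N1 plasmid DNA (1500 ng) incubated with compound (1–20 µM) in 3 mM NaCl/1 mM sodium phosphate pH 7.4/1 mM EDTA for 2 h at 37 °C. Linearized with BamHI, ethanol-precipitated, denatured in 0.5 N NaOH-10 mM EDTA. Run on 0.8% alkaline agarose gel at 4 °C, 18 V for 22 h. Ethidium bromide stain; cross-linked double-stranded DNA scored against single-stranded DNA.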

PC-3 = test: Cytotoxicity against human PC3 cells after 72 hrs by alamar blue assay; format: functional, cell-based; details: PC-3, 72 h; outline: as §3
CCRF-CEM [3] = test: Selectivity ratio of IC50 for vinblastine-resistant human CCRF-CEM cells to IC50 for human CCRF-CEM cells; format: functional
[4] = Cytotoxicity against human CL1-0 cells after 72 hrs by alamar blue assay; format: functional, cell-based; details: CL1-0, 72 h; outline: as §3
[5] = Cytotoxicity against human H1299 cells after 72 hrs by alamar blue assay; format: functional, cell-based; details: NCI-H1299, 72 h; outline: as §3
CCRF-CEM [6] = test: Cytotoxicity against taxol-resistant human CCRF-CEM cells after 72 hrs by XTT assay; format: functional, cell-based; outline: as §2
HCT-116 = test: Cytotoxicity against human HCT116 cells after 72 hrs by SRB assay; format: functional, cell-based; details: HCT-116, 72 h; outline: as §1
[7] = Cytotoxicity against human CL1-5 cells after 72 hrs by alamar blue assay; format: functional, cell-based; details: CL1-5, 72 h; outline: as §3
CCRF-CEM [8] = test: Cytotoxicity against vinblastine-resistant human CCRF-CEM cells after 72 hrs by XTT assay; format: functional, cell-based; outline: as §2
U-87MG ATCC = details: Homo sapiens, 80 mg/kg

Row | SMILES | IC50 (MX1) [µM] | IC50 (CCRF-CEM [1]) [µM] | Ratio IC50 (CCRF-CEM [2]) | IC50 (MCF7) [µM] | Activity (Nucleic Acid) | IC50 (PC-3) [µM] | Ratio IC50 (CCRF-CEM [3]) | IC50 [4] [µM] | IC50 [5] [µM] | IC50 (CCRF-CEM [6]) [µM] | IC50 (HCT-116) [µM] | IC50 [7] [µM] | IC50 (CCRF-CEM [8]) [µM] | inhibition (U-87MG ATCC)
1 | CN(C)CCCOc1ccc(NC(=O)Nc2ccc(N(CCCl)CCCl)cc2)cc1.Cl | 0.26 | 0.12 | 11.8 | 1.32 | Active | 0.94 | 10.9 | 7.09 | 9.79 | 1.36 | 0.29 | 5.11 | 1.26 | 
2 | Cl.O=C(Nc1ccc(OCCN2CCCC2)cc1)Nc1ccc(N(CCCl)CCCl)cc1 | 0.49 | 0.14 | 11.5 | 1.84 |  | 1.78 | 15 | 3.01 | 2.25 | 1.57 | 0.7 | 5.92 | 2.05 | 
3 | Cl.O=C(Nc1ccc(OCCN2CCOCC2)cc1)Nc1ccc(N(CCCl)CCCl)cc1 |  | 0.35 | 2.4 |  |  |  | 1.8 |  |  | 0.84 |  |  | 0.64 | 
4 | CC[C@]1(O)C[C@@H]2CN(CCc3c([nH]c4ccccc34)[C@@](C(=O)OC)(c3cc4c(cc3OC)N(C)[C@H]3[C@@](O)(C(=O)OC)[C@H](OC(C)=O)[C@]5(CC)C=CCN6CC[C@]43[C@@H]65)C2)C1 [VINBLASTINE] |  | 0.0007 | 106.2 |  |  |  | 679.5 |  |  | 0.08 |  |  |  | 
5 | Cl.O=C(Nc1ccc(N(CCCl)CCCl)cc1)Nc1cccc(C(=O)N2CCC(N3CCCCC3)CC2)c1 | 2.24 | 0.28 | 43.5 | 3.09 |  | 3.19 | 71.6 | 6.23 | 11.5 | 12.2 | 0.81 | 8.09 | 20 | 
6 | Cl.O=C(Nc1ccc(N(CCCl)CCCl)cc1)Nc1cccc(C(=O)NCCN2CCCC2)c1 | 2.17 | 0.34 | 73.7 |  |  |  | 106.9 |  |  | 25.2 | 0.47 |  | 36.6 | 
7 | CN(C)CCOc1ccc(NC(=O)Nc2ccc(N(CCCl)CCCl)cc2)cc1.Cl | 0.28 | 0.1 | 7.6 | 1.25 |  | 1.67 | 6.02 | 4.07 | 4.38 | 1.5 | 0.27 | 3.01 | 1.19 | 
8 | CC(=O)O[C@H]1C(=O)[C@@]2(C)[C@H]([C@H](OC(=O)c3ccccc3)[C@]3(O)C[C@H](OC(=O)[C@H](O)[C@@H](NC(=O)c4ccccc4)c4ccccc4)C(C)=C1C3(C)C)[C@]1(OC(C)=O)CO[C@@H]1C[C@@H]2O [PACLITAXEL] |  | 0.003 | 330 |  |  |  | 980 |  |  |  |  |  |  | 
9 | Cl.O=C(Nc1ccc(C(=O)NCCN2CCCC2)cc1)Nc1ccc(N(CCCl)CCCl)cc1 | 2.33 | 0.27 | 71.8 |  |  |  | 112.5 |  |  | 19.7 | 0.36 |  | 30.8 | 
10 | Cl.O=C(Nc1ccc(C(=O)N2CCC(N3CCCCC3)CC2)cc1)Nc1ccc(N(CCCl)CCCl)cc1 | 3.64 | 0.22 | 91.4 | 1.54 |  | 1.91 | 143.7 | 15.8 | 9.63 | 20.5 | 0.64 | 8.51 | 32.2 | 
11 | Cl.O=C(Nc1ccc(N(CCCl)CCCl)cc1)Nc1cccc(C(=O)NCCN2CCCCC2)c1 | 0.73 | 0.27 | 17 | 1.18 | Active | 1.7 | 43.7 | 8.67 | 6.22 | 4.62 | 0.31 | 4.64 | 10.5 | 
12 | CN(C)CCCNC(=O)c1cccc(NC(=O)Nc2ccc(N(CCCl)CCCl)cc2)c1.Cl | 2.33 | 0.29 | 9.4 |  |  |  | 151.8 |  |  | 21.2 | 0.85 |  | 44 | 
13 | Cl.O=C(Nc1ccc(N(CCCl)CCCl)cc1)Nc1cccc(C(=O)NCCN2CCOCC2)c1 | 1.45 | 0.58 | 14.1 |  |  |  | 28.1 |  |  | 8.16 | 1.21 |  | 16.3 | 
14 | CN(C)CCOc1cccc(NC(=O)Nc2ccc(N(CCCl)CCCl)cc2)c1 |  | 1.32 | 0.6 |  |  |  | 1.1 |  |  | 0.81 |  |  | 1.48 | 
15 | Cl.O=C(Nc1ccc(OCCN2CCCCC2)cc1)Nc1ccc(N(CCCl)CCCl)cc1 | 0.15 | 0.12 | 4.02 | 1.24 | Active | 0.93 | 7.47 | 2.87 | 1.84 | 0.5 | 0.27 | 4.75 | 0.72 | 
16 | CN(C)CCCNC(=O)c1ccc(NC(=O)Nc2ccc(N(CCCl)CCCl)cc2)cc1.Cl | 1.11 | 0.26 | 77.5 | 5.17 |  | 5.25 | 124.8 | 16.2 | 12.7 | 20.4 | 4.54 | 9.79 | 32.8 | 
17 | Cl.O=C(Nc1ccc(C(=O)NCCN2CCOCC2)cc1)Nc1ccc(N(CCCl)CCCl)cc1 | 3.39 | 0.73 | 27.1 |  |  |  | 16.8 |  |  | 19.8 | 2.74 |  | 29.8 | 
18 | O=P1(N(CCCl)CCCl)NCCCO1 (stereo not drawn) |  |  |  |  |  |  |  |  |  |  |  |  |  | Active
19 | O=C(Nc1ccc(N(CCCl)CCCl)cc1)Nc1cccc(OCCN2CCOCC2)c1 |  | 0.41 | 1.8 |  |  |  | 2.8 |  |  | 0.73 |  |  | 1.13 | 
20 | O=C(Nc1ccc(N(CCCl)CCCl)cc1)Nc1cccc(OCCN2CCCC2)c1 |  | 0.35 | 3.5 |  |  |  | 12.1 |  |  | 1.2 |  |  | 4.2 | 
21 | O=C(Nc1ccc(N(CCCl)CCCl)cc1)Nc1cccc(OCCN2CCCCC2)c1 | 0.19 | 0.19 | 3 | 1.82 |  | 1.13 | 3.8 | 2.73 | 1.52 | 0.57 | 0.27 | 3.25 | 0.73 | 
22 | Cl.O=C(Nc1ccc(C(=O)NCCN2CCCCC2)cc1)Nc1ccc(N(CCCl)CCCl)cc1 | 4.4 | 0.36 | 41.8 |  |  |  | 67.8 |  |  | 15 | 0.91 |  | 24.3 | 
23 | CN(C)CCCOc1cccc(NC(=O)Nc2ccc(N(CCCl)CCCl)cc2)c1 |  | 0.32 | 6.4 |  |  |  | 7.4 |  |  | 2.05 |  |  | 2.37 | 
24 | CN(C)CCNC(=O)c1ccc(NC(=O)Nc2ccc(N(CCCl)CCCl)cc2)cc1.Cl | 1.09 | 0.23 | 21.1 |  |  |  | 29.6 |  |  | 4.8 | 0.39 |  | 6.74 | 
